# Screens (PubChem BioAssay)
# SENP8 block-1: blocks human SENP8 cleavage of Nedd8 substrate; recombinant SENP8, Nedd8 substrate fluorescence; inhibition, % at 20 µM; Q96LD8; 360,000 compounds, 0.64% hits; in the data active = inhibition mostly above about 40%, no sharp cut-off; inactive = mostly below about 27%
# SENP6 inh: inhibitors of human SENP6 protease. inhibition, % at 10 µM. 330,000 compounds, 1.8% hits. Recombinant SENP6 catalytic domain, aminoluciferin luminescence. AID 2599;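 active = inhibition above about 50% at the single tested dose, limit read from the data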;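 note: plate controls were DMSO wells with enzyme for no effect and DMSO wells lacking enzyme for full effect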
# Target sequence (Q9GZR1 628-1112 limits assumed): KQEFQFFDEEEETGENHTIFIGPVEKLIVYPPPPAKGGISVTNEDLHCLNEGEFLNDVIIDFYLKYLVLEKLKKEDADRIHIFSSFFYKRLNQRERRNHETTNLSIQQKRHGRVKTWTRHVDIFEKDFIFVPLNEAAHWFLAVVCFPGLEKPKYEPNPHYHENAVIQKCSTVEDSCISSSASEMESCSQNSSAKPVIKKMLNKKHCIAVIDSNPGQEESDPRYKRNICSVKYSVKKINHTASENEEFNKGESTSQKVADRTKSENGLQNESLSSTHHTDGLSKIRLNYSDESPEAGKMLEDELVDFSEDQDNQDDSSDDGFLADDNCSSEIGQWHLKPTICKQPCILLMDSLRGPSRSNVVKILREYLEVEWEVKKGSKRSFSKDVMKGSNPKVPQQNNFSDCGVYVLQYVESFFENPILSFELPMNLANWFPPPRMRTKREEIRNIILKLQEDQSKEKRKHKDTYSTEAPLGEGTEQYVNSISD
# SENP1 FRET inh: blocks the human SENP1 SUMO protease catalytic domain. Q9P0U3. AID 624204. inhibition, % at 10 µM. recombinant SENP1 catalytic domain, CyPet-SUMO1-YPet FRET cleavage. 360,000 compounds, 0.21% hits;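 active = inhibition at least 30% at 10 µM, raw YFP signal under a set limit, fluorescence ratio 0.5 to 1.5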;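 note: 0% = enzyme with DMSO and 100% = no enzyme wells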
#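 Test system: recombinant human SENP1 catalytic domain, His6-tagged / Medium: pH 8 Tris buffer with EDTA, NaCl, BME, BSA, NP40, catalase / Also added: SUMO1 FRET substrate flanked by Cypet and Ypet, 25 nM / Times: 50 min reaction at room temperature / Signal: FRET, CFP and YFP emission / Control set: no-enzyme low control and enzyme-plus-DMSO high control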
# SENP7 inh: blocks the human protease SENP7. Q9BQF6. recombinant SENP7, Z-RLRGG-aminoluciferin luminescence, 40 min. inhibition, % at 5 µM. 330,000 compounds, 1.5% hits. AID 434973;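 active = inhibition above about 50% at the single test dose, limit read from the data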;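 note: plate controls were DMSO with enzyme for no effect and no enzyme buffer wells for full effect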
# SENP8 block-2: blocks the human protease SENP8; Q96LD8; purified SENP8, Z-RLRGG-aminoluciferin cleavage, luminescence; inhibition, % at 10 µM; 330,000 compounds, 1.2% hits; AID 2540; in the data active = inhibition above about 50%
# SENP8 inh conf: confirmation of human SENP8 protease inhibitors; shares compounds with SENP8 block-1; purified SENP8, Nedd8-AMC/pro-Nedd8 cleavage fluorescence, 30 min; inhibition, % at 25 µM; 1,400 compounds, 15% hits; AID 624319; in the data active = inhibition mostly above about 39%, no sharp cut-off; inactive = mostly below about 34%
# * = called active by the depositor; i = inactive; nt = not tested or not shown. A selection: hits, their analogues and other compounds. The true share with any hit is near 2.5%.
SMILES,SENP8 block-1,SENP6 inh,SENP1 FRET inh,SENP7 inh,SENP8 block-2,SENP8 inh conf
CCOC(=O)c1cccc(NC(=O)CCS(=O)(=O)c2cccc3nsnc23)c1,28,-8,-1,-8,-11,nt
CCCc1ccc(OCC(=O)O)cc1,13,-3,2,4,-1,nt
COC(=O)CCCC1=CC2=CC(=O)C(C)(OC(=O)c3cccs3)C(=O)C2=CN1C1CC1 (centres undefined),41*,22,-14,8,14,63*
COc1cccc(NC(=O)NC2CCCCCCC2)c1,15,-8,2,-16,-2,nt
Cc1ccc(NC(=O)c2cc(S(=O)(=O)N3CCCC3)cn2C)cc1C,8,-16,3,0,-7,nt
Cc1ccc(Sc2cc(NCCCO)c([N+](=O)[O-])c3nonc23)cc1,44*,37,-16,5,5,48*
CCc1cc2c(SCC(=O)Nc3cc(C)on3)ncnc2s1,-10,-12,-8,-4,-2,nt
COc1cc(C)c(C(=O)Oc2cc(C)c(C(=O)O)c(O)c2C)c(OC)c1C,44*,-5,2,12,-13,15
Cc1cc(C(=O)Nc2cccc3ccccc23)oc1C,-62,nt,-3,nt,nt,nt
O=C(Cc1c(Cl)cccc1Cl)N1CCN(S(=O)(=O)c2cccs2)CC1,-11,-19,-2,-11,-17,nt
CO/N=C(/c1nonc1N)N1CCN(c2ccc([N+](=O)[O-])cc2)CC1,41*,-3,-4,5,2,0
COc1cccc(C(=S)N2CCCC2)c1OC,28,-1,0,3,-6,nt
CC1=NN(c2ccc(S(=O)(=O)O)cc2Cl)C(=O)C1,76*,9,0,5,-6,10
O=[N+]([O-])c1cccc(-c2nnc(-c3ccccc3)o2)c1,8,49,1,31,22,nt
Cc1ccccc1C(=O)Nc1nnc(SCC(=O)NCc2ccco2)s1,-5,10,0,19,5,nt
COC(=O)CCCC1=CC2=C(c3ccccc3)C(=O)C(C)(OC(=O)C3CCCC3)C(=O)C2=CN1CCCCO (centres undefined),48*,5,-24,6,-1,66*
Cc1ccc(NC(=O)CCC(=O)N/N=C/c2ccc([N+](=O)[O-])o2)cc1C,63*,-2,-1,9,1,12
COc1ccc(-c2ccc3c(c2)S(=O)(=O)c2cccc(C(=O)NC4CC4)c2C3=O)cc1OC,-13,-4,-5,-4,4,nt
CC(=O)C1=NN(c2ccccc2)C(c2ccc3c(c2)OCO3)N1c1ccc(N2CCOCC2)cc1 (centres undefined),44*,-8,-16,0,-8,18
CCC[C@H]1NC(=O)[C@H](C)N(C)C(=O)C(C)(C)C(=O)C(C)NC(=O)[C@H](Cc2ccc(OC)cc2)N(C)C(=O)[C@H](C(C)C)N(C)C(=O)CNC(=O)[C@H](CC(C)C)N(C)C(=O)CNC(=O)[C@H]([C@@H](C)CC)OC(=O)[C@H]1C (some centres undefined),nt,-9,nt,-2,5,nt
CC1=C(C(=O)OCCOc2ccccc2)C(c2ccsc2)NC(=O)N1C (centres undefined),0,10,-1,5,2,nt
COc1ccc(CCN(C)C2CCCN(C(=O)c3sccc3C)C2)cc1OC (centres undefined),-4,-4,-2,-6,2,nt
COc1ccc(C(=O)COC(=O)CN2C(=O)C3C4CCC(C4)C3C2=O)cc1 (centres undefined),5,-3,-1,3,2,nt
Cc1[nH][nH]c(=O)c1C(c1c(C)[nH][nH]c1=O)c1cn(C)c2ccccc12,77*,nt,0,nt,nt,50*
CC(C)[C@H](NC(=O)N1c2ccccc2NC(=O)[C@@H]1C(C)C)C(=O)N1CCC(C(=O)O)CC1,45*,8,3,4,6,-4
SMILES,SENP8 block-1,SENP6 inh,SENP1 FRET inh,SENP7 inh,SENP8 block-2,SENP8 inh conf
CCOC(=O)C1(C)CCCN(C(=O)CCc2ccccc2)C1 (centres undefined),23,nt,2,nt,nt,nt
Cc1nc(C)n(C)c(=O)c1-c1ccccc1,40*,-21,0,-6,-8,5
Cc1ccc(/C=C/C(=O)c2ccc(O)cc2)cc1,42*,86*,1,59*,63*,1
O=C(COc1ccc(Br)cc1)NCCCNC(=O)c1ccncc1,-4,-10,0,-1,0,nt
Cc1nn(-c2ccccc2)c(N2CCCC2)c1/C=N/Nc1ccc(S(=O)(=O)Nc2ccccc2)cc1[N+](=O)[O-],64*,4,4,3,2,13
C=CCc1ccc(OC)c(OC)c1,52*,-6,6,-5,1,15
